These results are taken from ChEMBL document CHEMBL4390675, “Dopamine D4 Receptor-Selective Compounds Reveal Structure-Activity Relationships that Engender Agonist Efficacy” (J Med Chem, 2019).

Usually Ki stands for a dissociation constant, usually derived from enzyme kinetics or from competition with a known ligand. By EC50 is commonly meant the concentration needed to bring the measured effect to its halfway point. A word on the IC50: it is the concentration needed to halve the response being measured.

For data set [1], the target named is T1, D(4) dopamine receptor (Homo sapiens, UniProt P21917).
T1 sequence (P21917 whole entry): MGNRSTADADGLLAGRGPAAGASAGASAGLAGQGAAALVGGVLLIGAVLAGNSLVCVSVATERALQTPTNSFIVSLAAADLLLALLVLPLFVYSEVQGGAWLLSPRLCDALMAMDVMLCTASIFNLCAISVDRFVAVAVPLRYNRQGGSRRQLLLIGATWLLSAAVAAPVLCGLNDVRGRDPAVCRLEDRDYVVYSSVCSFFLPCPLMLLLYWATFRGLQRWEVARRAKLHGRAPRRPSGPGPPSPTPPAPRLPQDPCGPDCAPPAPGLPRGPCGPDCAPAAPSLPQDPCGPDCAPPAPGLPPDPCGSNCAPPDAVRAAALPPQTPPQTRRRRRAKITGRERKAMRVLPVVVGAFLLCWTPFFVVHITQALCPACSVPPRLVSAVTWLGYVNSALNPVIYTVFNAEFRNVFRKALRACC
As to the kind of experiment: Displacement of [3H]N-methylspiperone from human D4.4 receptor expressed in HEK293 cell membranes measured after 60 mins by scintillation counting method. A digest of the protocol: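 Frozen HEK293 membranes stably expressing human D4.4R (30 μg/well) in EBSS-bicarbonate buffer, pH 7.4, were incubated with 0.4 nM [3H]N-methylspiperone and half-log compound dilutions (30% DMSO vehicle) for 60 min at room temperature. Nonspecific binding was defined by 10 μM (+)-butaclamol. Samples were filtered on GF/B filters and counted by scintillation.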

For data set [2], the target named is T2, D(3) dopamine receptor (Homo sapiens, UniProt P35462). As to the kind of experiment: Agonist activity at human D3 receptor expressed in CHOK1 cells assessed as induction of beta-arrestin recruitment measured after 90 mins by luminescence assay. Format: cell-based. A digest of the protocol:
(§1)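 PathHunter enzyme-complementation assay in CHO-K1 cells stably expressing human D2R long isoform, D3R or D4R, seeded overnight in Ham's F12/10% FBS. Compounds were diluted in PBS with 0.2 μM sodium metabisulfite and applied at multiple concentrations for 90 min at 37 °C. Detection reagent was added for 45–60 min at room temperature, then luminescence was read. Values are % of maximal dopamine response, from nonlinear regression of triplicate runs, mean ± SEM, n = 3–4.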
Background: Activated receptors often draw arrestin, which recruitment assays turn into a signal.

Data set [3] concerns the target T3, D(2) dopamine receptor (Homo sapiens, UniProt P14416). As to the kind of experiment: Antagonist activity at human D2L receptor expressed in CHOK1 cells assessed as inhibition of dopamine-induced beta-arrestin recruitment measured after 90 mins by luminescence assay relative to control. Format: cell-based. A digest of the protocol: (§2)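 Antagonist-mode PathHunter β-arrestin assay in CHO-K1 cells stably expressing human D2R long isoform or D3R, seeded overnight. Compound dilutions in PBS with 0.2 μM metabisulfite were co-incubated with an EC80 dopamine concentration for 90 min at 37 °C. Detection reagent was added for 45–60 min at room temperature, then luminescence was read. Values are % of dopamine EC80 response, from nonlinear regression of triplicate runs, n = 3–4.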

The target of data set [4] is T1, D(4) dopamine receptor. As to the kind of experiment: Antagonist activity at human D4 receptor expressed in CHOK1 cells assessed as inhibition of dopamine-induced beta-arrestin recruitment measured after 90 mins by luminescence assay. The data set is classed as cell-based. The note with it: read-out: IC50.
For data set [5], the target named is T3, D(2) dopamine receptor. As to the kind of experiment: Antagonist activity at human D2L receptor expressed in CHOK1 cells assessed as suppression of dopamine-induced inhibition of forskolin-stimulated cAMP accumulation measured after 30 mins by Eu-cAMP tracer based TR-FRET assay relative to dopamine. The data set is classed as cell-based. The following applies: 0.5 h.

Data set [6] concerns the target T2, D(3) dopamine receptor. As to the kind of experiment: Displacement of [3H]N-methylspiperone from human D3 receptor expressed in HEK293 cell membranes measured after 60 mins by scintillation counting method. Summed up: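 HEK293 cells stably expressing human D3R; membranes in EBSS buffer pH 7.4, stored at −80 °C. 20 μg protein/well with 0.4 nM [3H]N-methylspiperone (final), half-log dilutions in 30% DMSO, in triplicate. 60 min at room temperature, then GF/B filtration. Nonspecific binding with 10 μM (+)-butaclamol.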
A general note: Loss of bound radioactivity is the signal in a displacement assay; it reports binding, not function.

The target in data set [7] is T1, D(4) dopamine receptor. As to the kind of experiment: Antagonist activity at human D4 receptor expressed in CHOK1 cells assessed as suppression of dopamine-induced inhibition of forskolin-stimulated cAMP accumulation measured after 30 mins by Eu-cAMP tracer based TR-FRET assay. Format: functional, cell-based.
For data set [8], the target named is T1, D(4) dopamine receptor. As to the kind of experiment: Agonist activity at human D4 receptor expressed in CHOK1 cells assessed as induction of beta-arrestin recruitment measured after 90 mins by luminescence assay. The data set is classed as cell-based. Summed up:
as §1

Data set [9] has as its target T2, D(3) dopamine receptor. As to the kind of experiment: Antagonist activity at human D3 receptor expressed in CHOK1 cells assessed as inhibition of dopamine-induced beta-arrestin recruitment measured after 90 mins by luminescence assay. Format: cell-based. A digest of the protocol:
as §2

Data set [10] addresses T3, D(2) dopamine receptor. As to the kind of experiment: Agonist activity at human D2L receptor expressed in CHOK1 cells assessed as induction of beta-arrestin recruitment measured after 90 mins by luminescence assay. Format: cell-based. Summed up:
as §1

The target of data set [11] is T3, D(2) dopamine receptor. As to the kind of experiment: Agonist activity at human D2L receptor expressed in CHOK1 cells assessed as inhibition of forskolin-induced cAMP accumulation measured after 30 mins by Eu-cAMP tracer based TR-FRET assay. The data set is classed as cell-based. A digest of the protocol: (§3)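 LANCE Ultra TR-FRET cAMP assay in CHO-K1 cells stably expressing human D2R long isoform or D4R. Cells were plated in HBSS/5 mM HEPES/0.2 μM metabisulfite, then immediately given compound plus forskolin (10 μM final) for 30 min at room temperature. Eu-cAMP tracer and ULight-anti-cAMP were added for 2 h in the dark. Values are % of maximal dopamine signal, nonlinear regression of triplicate runs, n = 3–4.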
(In general: cAMP levels reflect the balance of adenylyl cyclase and phosphodiesterase activity.)

Data set [12] addresses T1, D(4) dopamine receptor. As to the kind of experiment: Agonist activity at human D4 receptor expressed in CHOK1 cells assessed as inhibition of forskolin-induced cAMP accumulation measured after 30 mins by Eu-cAMP tracer based TR-FRET assay. Format: functional, cell-based. Summed up: as §3
The target in data set [13] is T2, D(3) dopamine receptor. As to the kind of experiment: Displacement of [3H](R)-(+)-7-OH-DPAT from human D3 receptor expressed in HEK293 cell membranes measured after 90 mins by scintillation counting method. A digest of the protocol:
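Fresh HEK293 hD3R membranes (40 μg/well) in 50 mM Tris, 10 mM MgCl2, 1 mM EDTA, pH 7.4 were incubated with 0.5 nM [3H]-(R)-(+)-7-OH-DPAT and half-log compound dilutions in 30% DMSO for 90 min at room temperature. Nonspecific binding was defined with 10 μM (+)-butaclamol. Samples were filtered on PEI-soaked GF/B filters and counted by scintillation.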

Data set [14] has as its target T1, D(4) dopamine receptor. As to the kind of experiment: Displacement of [3H](R)-(+)-7-OH-DPAT from human D4.4 receptor expressed in HEK293 cell membranes measured after 90 mins by scintillation counting method. A digest of the protocol:
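HEK293 cells stably expressing human D4.4R; membranes used fresh in 50 mM Tris, 10 mM MgCl2, 1 mM EDTA, pH 7.4. 60 μg protein/well with 3 nM [3H]-(R)-(+)-7-OH-DPAT (final), half-log dilutions in 30% DMSO, in triplicate. 90 min at room temperature, then GF/B filtration. Nonspecific binding with 10 μM (+)-butaclamol.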

T3 sequence (P14416 whole entry, canonical isoform): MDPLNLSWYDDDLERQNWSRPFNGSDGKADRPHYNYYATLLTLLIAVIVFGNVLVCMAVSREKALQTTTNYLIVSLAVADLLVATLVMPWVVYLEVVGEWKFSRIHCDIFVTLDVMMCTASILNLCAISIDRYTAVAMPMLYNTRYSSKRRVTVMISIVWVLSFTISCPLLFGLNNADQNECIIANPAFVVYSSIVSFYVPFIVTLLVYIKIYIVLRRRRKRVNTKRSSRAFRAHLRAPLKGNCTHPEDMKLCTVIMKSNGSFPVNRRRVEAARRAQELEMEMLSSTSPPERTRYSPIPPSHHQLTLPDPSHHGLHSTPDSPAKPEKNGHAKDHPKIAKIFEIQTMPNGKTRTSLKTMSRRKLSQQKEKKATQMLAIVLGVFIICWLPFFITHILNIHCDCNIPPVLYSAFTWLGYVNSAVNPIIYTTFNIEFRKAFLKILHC
T2 sequence (P35462 whole entry, canonical isoform): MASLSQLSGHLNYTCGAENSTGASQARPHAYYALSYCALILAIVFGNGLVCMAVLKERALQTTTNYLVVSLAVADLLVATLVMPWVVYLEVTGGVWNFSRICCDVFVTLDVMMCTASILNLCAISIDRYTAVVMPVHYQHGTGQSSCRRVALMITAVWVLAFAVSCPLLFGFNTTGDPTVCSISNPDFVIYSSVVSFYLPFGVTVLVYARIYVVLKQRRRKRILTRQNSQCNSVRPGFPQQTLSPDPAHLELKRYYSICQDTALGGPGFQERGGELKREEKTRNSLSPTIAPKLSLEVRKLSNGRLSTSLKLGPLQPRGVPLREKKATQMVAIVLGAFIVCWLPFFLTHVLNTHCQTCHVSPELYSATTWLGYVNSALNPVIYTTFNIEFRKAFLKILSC

With `Cc1ccc(C2CCN(CC(=O)Nc3cccc(C)c3)CC2)cc1`, the results for the Ki on D(4) dopamine receptor [1] and at D(3) dopamine receptor [6] were 110 nM and 3.68 µM, respectively. Also, the half-maximal effective concentration (EC50) entry on D(3) dopamine receptor [2], at D(4) dopamine receptor [8], on D(2) dopamine receptor [10], on D(2) dopamine receptor [11] and on D(4) dopamine receptor [12] was “Not Active” in each case. For the same compound, the INH at D(2) dopamine receptor [3] was determined as 100%. The values for the half-inhibitory concentration (IC50) at D(4) dopamine receptor [4], on D(4) dopamine receptor [7] and on D(3) dopamine receptor [9] were 7.35 µM, 3.06 µM and “Not Active”, respectively. Further, at D(2) dopamine receptor [5], the “inhibition (INH)” value stood at 100%.

Take `Cc1cccc(NC(=O)CN2CCN(c3ccc(Cl)cn3)CC2)c1`: the Ki on D(4) dopamine receptor [1] is 95 nM; at D(3) dopamine receptor [13] it was > 10 µM; at D(4) dopamine receptor [14], 12.5 nM; at D(3) dopamine receptor [6], > 50 µM. Moreover, the EC50 entry at D(3) dopamine receptor [2], at D(4) dopamine receptor [8], on D(2) dopamine receptor [10], at D(2) dopamine receptor [11] and on D(4) dopamine receptor [12] was “Not Active” throughout. The INH at D(2) dopamine receptor [3] is given as 100%. In addition, the IC50 on D(4) dopamine receptor [4] was 7.78 µM; on D(4) dopamine receptor [7] it was 4.7 µM; on D(3) dopamine receptor [9] it was “Not Active”. Moreover, the “inhibition (INH)” value on D(2) dopamine receptor [5] amounted to 98.3%.

On to `Cc1cccc(NC(=O)CN2CCC(c3ccc(Cl)cc3)CC2)c1`, for which the EC50 result at D(3) dopamine receptor [2], on D(4) dopamine receptor [8], on D(2) dopamine receptor [10], on D(2) dopamine receptor [11] and on D(4) dopamine receptor [12] was “Not Active” throughout. Further, the INH on D(2) dopamine receptor [3] is 100%. Also, the “inhibition (INH)” value at D(2) dopamine receptor [5] is 97.5%. Moreover, the Ki on D(3) dopamine receptor [6] came to 26.3 µM. In addition, the IC50 entry at D(3) dopamine receptor [9] is recorded as “Not Active”.

As to `CCc1cccc(NC(=O)CN2CCN(c3ccc(Cl)cn3)CC2)c1`, the Ki was 172 nM at D(4) dopamine receptor [1] and > 50 µM on D(3) dopamine receptor [6]. Further, the EC50 result at D(3) dopamine receptor [2], on D(4) dopamine receptor [8], at D(2) dopamine receptor [10], at D(2) dopamine receptor [11] and at D(4) dopamine receptor [12] was “Not Active” throughout. Further, the INH on D(2) dopamine receptor [3] is reported as 100%. Moreover, the concentration for half-maximal inhibition (IC50) on D(4) dopamine receptor [4] was 10.4 µM; at D(4) dopamine receptor [7], 7.06 µM; on D(3) dopamine receptor [9], “Not Active”. The “inhibition (INH)” value at D(2) dopamine receptor [5] turned out to be 100%.

In the case of `CCc1cccc(NC(=O)CN2CCC(c3ccccn3)CC2)c1`, the results for the Ki at D(4) dopamine receptor [1] and on D(3) dopamine receptor [6] were 82.3 nM and 0.496 µM, respectively. In addition, the EC50 result on D(3) dopamine receptor [2] is “Not Active”; at D(4) dopamine receptor [8] it was “Not Active”; at D(2) dopamine receptor [10] it was “Not Active”; at D(2) dopamine receptor [11], “Not Active”; at D(4) dopamine receptor [12] (read-out: EC50) it was 539 nM. Also, on D(2) dopamine receptor [3], the INH is reported as 100%. The half-inhibitory concentration (IC50) at D(4) dopamine receptor [4] was 2.62 µM; on D(4) dopamine receptor [7], 1.91 µM; on D(3) dopamine receptor [9], “Not Active”. For the same compound, at D(2) dopamine receptor [5], the “inhibition (INH)” value is 96.6%.

Regarding `Cc1ccc(C2CCN(CC(=O)Nc3cccc(C)c3)CC2)nc1`, the inhibition constant (Ki) is 41.7 nM at D(4) dopamine receptor [1], > 10 µM on D(3) dopamine receptor [13], 6.87 nM at D(4) dopamine receptor [14] and > 50 µM at D(3) dopamine receptor [6]. For the same compound, the EC50 result on D(3) dopamine receptor [2], on D(4) dopamine receptor [8], at D(2) dopamine receptor [10], at D(2) dopamine receptor [11] and on D(4) dopamine receptor [12] was “Not Active” in each case. Further, on D(2) dopamine receptor [3], the INH amounted to 100%. The values for the IC50 at D(4) dopamine receptor [4], at D(4) dopamine receptor [7] and on D(3) dopamine receptor [9] were 0.394 µM, 0.453 µM and “Not Active”, respectively. The “inhibition (INH)” value at D(2) dopamine receptor [5] worked out at 100%.
